Laboratory results from ChEMBL document CHEMBL4196175, “First SAR Study for Overriding NRAS Mutant Driven Acute Myeloid Leukemia” (J Med Chem, 2018).
The source made the active and inactive calls. No cut-off for these calls is given here.

How the values were obtained:
[1] = AUClast in mouse at 10 mg/kg, po; format: ADME, organism-based; set-up: dose 10 mg/kg, time 0 - last, route oral; conditions: in vivo
[2] = Half life in mouse at 10 mg/kg, po; format: ADME, organism-based; conditions: in vivo
[3] = biological target: T1, Activated CDC42 kinase 1 (Homo sapiens, UniProt Q07912); test: Inhibition of ACK1 in human OCI-AML3 cells harboring NRAS Q61L mutant assessed as reduction in P70S6K1 phosphorylation at Thr421/Ser424 after 2 hrs by Western blot analysis; format: cell-based
T1 sequence (Q07912 whole entry, looked up): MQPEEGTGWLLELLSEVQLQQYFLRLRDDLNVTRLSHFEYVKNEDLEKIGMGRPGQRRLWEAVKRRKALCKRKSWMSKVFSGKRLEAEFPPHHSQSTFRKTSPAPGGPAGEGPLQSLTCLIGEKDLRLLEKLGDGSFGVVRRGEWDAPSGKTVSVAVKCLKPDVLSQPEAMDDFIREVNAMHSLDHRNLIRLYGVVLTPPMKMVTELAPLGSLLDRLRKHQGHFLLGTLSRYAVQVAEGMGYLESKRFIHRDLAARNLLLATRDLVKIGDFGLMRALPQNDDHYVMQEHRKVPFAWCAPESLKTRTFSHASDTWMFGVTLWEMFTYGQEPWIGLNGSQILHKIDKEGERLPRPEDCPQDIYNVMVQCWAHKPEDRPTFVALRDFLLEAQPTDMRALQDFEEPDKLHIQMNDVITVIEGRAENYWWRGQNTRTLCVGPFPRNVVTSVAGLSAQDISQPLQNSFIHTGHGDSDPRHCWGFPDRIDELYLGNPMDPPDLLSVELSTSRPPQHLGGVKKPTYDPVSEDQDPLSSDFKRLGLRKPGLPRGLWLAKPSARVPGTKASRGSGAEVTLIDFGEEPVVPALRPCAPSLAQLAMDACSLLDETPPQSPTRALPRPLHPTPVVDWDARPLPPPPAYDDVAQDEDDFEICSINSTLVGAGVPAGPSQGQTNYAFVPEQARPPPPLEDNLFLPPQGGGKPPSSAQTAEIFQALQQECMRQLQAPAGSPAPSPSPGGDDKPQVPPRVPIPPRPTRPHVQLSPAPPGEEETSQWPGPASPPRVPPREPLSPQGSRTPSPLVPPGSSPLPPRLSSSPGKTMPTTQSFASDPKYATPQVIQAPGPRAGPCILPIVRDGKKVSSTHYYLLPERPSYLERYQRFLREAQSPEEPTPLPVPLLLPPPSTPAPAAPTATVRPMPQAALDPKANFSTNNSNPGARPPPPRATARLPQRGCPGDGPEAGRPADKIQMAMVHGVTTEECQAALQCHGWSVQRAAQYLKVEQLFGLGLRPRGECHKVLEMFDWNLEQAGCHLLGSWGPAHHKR
How it was run: (§1)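 Ba/F3-NRAS-G12D or OCI-AML3 cells exposed 2 h to compounds (1 µM, or a dose series in OCI-AML3); phospho-p70S6K1, phospho-AKT S473, phospho-JNK and phospho-p38 assessed by western blot, actin as loading control.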

[4] = biological target: T2, Mitogen-activated protein kinase kinase kinase kinase 2 (Homo sapiens) (UniProt Q12851); test: Inhibition of GCK in human OCI-AML3 cells harboring NRAS Q61L mutant assessed as reduction in p38 phosphorylation at Thr180/Tyr182 after 2 hrs by Western blot analysis; format: cell-based; how it was run: as §1
T2 sequence (whole entry): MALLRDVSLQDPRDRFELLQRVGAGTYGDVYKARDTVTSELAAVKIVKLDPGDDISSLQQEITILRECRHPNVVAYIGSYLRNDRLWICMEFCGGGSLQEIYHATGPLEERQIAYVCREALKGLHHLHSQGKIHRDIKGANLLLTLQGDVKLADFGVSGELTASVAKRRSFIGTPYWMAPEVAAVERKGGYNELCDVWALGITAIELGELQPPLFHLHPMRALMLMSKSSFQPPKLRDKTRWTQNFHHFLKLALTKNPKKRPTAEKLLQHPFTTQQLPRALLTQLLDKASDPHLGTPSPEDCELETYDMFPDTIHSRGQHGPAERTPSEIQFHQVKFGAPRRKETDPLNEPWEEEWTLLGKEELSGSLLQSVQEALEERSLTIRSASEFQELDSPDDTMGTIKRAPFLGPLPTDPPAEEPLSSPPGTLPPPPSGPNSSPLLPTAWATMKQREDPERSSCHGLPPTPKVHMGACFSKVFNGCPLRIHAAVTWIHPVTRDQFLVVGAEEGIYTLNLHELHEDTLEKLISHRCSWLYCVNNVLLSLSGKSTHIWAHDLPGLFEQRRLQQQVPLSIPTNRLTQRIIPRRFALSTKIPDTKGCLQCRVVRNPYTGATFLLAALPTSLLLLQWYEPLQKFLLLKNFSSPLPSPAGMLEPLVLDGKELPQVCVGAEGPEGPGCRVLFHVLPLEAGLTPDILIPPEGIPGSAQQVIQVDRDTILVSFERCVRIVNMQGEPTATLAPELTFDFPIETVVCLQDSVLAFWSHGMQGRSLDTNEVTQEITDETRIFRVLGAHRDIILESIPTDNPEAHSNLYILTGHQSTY

[5] = test system: BaF3; test: Induction of apoptosis in mouse BA/F3 cells expressing NRAS-G12D mutant assessed as increase in cleaved caspase-3 levels at 5 uM after 24 hrs by Western blot analysis; format: functional, cell-based
How it was run: (§2)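 Cells treated 24 h with indicated concentrations (1 µM; 5 µM also used in Ba/F3-NRAS-G12D); cleaved PARP, cleaved caspase 3, bcl-2 and MCL1 detected by western blot with actin as loading control.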

[6] = test system: OCI-AML-3; test: Induction of apoptosis in human OCI-AML3 cells harboring NRAS Q61L mutant assessed as increase in cleaved caspase-3 levels at 1 uM after 24 hrs by Western blot analysis; format: functional, cell-based; how it was run: as §2
[7] = test system: OCI-AML-3; test: Induction of apoptosis in human OCI-AML3 cells harboring NRAS Q61L mutant assessed as decrease in bcl2 levels at 1 uM after 24 hrs by Western blot analysis; format: functional, cell-based; how it was run: as §2
[8] = biological target: Tyrosine-protein kinase Blk (Homo sapiens) (UniProt P51451); test: Inhibition of human BLK at 1 uM relative to control
Chain of Tyrosine-protein kinase Blk (Homo sapiens) (P51451 2-505 limits assumed): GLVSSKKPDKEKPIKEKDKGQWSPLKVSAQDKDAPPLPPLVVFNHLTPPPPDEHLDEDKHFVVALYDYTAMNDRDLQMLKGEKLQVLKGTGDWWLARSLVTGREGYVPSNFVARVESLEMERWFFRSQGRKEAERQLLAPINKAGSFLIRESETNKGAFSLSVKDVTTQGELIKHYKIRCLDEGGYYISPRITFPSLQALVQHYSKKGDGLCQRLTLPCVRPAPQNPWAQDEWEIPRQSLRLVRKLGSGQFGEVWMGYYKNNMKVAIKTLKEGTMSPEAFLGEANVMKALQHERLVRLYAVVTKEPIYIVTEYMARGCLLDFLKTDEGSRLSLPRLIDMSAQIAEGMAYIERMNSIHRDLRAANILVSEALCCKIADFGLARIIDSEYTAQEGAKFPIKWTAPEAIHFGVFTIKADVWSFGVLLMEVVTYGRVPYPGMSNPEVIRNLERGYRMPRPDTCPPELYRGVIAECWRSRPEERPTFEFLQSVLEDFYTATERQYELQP

[9] = biological target: Mitogen-activated protein kinase 11 (Homo sapiens) (UniProt Q15759); test: Inhibition of human P38beta at 1 uM relative to control
Chain of Mitogen-activated protein kinase 11 (Homo sapiens) (Q15759 whole entry): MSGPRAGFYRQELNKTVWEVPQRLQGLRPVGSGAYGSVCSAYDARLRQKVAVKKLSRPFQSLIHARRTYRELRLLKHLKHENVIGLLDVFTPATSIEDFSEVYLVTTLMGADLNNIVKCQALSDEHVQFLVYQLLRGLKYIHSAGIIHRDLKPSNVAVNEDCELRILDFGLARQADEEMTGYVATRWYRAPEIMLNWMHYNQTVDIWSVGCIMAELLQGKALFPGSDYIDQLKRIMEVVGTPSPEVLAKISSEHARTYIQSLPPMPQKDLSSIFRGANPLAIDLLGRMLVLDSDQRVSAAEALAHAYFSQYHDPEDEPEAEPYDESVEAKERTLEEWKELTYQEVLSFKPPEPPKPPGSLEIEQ

[10] = biological target: Platelet-derived growth factor receptor beta (Homo sapiens) (UniProt P09619); test: Inhibition of human PDGFRbeta at 1 uM relative to control
Chain of Platelet-derived growth factor receptor beta (Homo sapiens) (P09619 whole entry): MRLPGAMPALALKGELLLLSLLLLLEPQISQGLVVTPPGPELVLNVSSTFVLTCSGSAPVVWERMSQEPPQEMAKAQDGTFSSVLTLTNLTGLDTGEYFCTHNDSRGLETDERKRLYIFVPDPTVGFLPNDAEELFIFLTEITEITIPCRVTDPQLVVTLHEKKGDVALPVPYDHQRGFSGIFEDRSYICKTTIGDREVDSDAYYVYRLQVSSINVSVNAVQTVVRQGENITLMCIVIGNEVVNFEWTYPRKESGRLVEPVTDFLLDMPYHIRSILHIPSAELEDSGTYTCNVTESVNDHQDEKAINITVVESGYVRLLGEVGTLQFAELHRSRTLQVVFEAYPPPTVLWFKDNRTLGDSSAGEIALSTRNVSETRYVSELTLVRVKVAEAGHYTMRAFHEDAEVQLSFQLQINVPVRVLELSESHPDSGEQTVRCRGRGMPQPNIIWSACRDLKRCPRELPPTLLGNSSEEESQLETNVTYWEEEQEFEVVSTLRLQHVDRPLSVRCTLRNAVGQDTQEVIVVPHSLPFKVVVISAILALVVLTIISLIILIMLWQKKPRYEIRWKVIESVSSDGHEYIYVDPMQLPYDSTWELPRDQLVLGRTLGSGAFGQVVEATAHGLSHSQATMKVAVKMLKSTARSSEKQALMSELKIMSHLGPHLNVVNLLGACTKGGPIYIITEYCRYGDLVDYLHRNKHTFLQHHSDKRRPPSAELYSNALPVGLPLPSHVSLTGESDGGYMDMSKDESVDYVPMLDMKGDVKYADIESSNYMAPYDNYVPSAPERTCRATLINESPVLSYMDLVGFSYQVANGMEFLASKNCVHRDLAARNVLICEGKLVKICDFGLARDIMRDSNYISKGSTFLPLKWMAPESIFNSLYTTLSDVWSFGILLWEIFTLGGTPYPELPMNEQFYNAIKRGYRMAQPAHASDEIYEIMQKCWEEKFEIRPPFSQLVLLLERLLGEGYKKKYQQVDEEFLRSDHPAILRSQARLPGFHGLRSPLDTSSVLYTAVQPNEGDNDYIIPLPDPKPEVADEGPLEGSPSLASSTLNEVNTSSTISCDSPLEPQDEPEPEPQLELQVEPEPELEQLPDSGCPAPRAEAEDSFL

[11] = biological target: Proto-oncogene tyrosine-protein kinase receptor Ret (Homo sapiens) (UniProt P07949); test: Inhibition of human RET at 1 uM relative to control
Chain of Proto-oncogene tyrosine-protein kinase receptor Ret (Homo sapiens) (P07949 whole entry): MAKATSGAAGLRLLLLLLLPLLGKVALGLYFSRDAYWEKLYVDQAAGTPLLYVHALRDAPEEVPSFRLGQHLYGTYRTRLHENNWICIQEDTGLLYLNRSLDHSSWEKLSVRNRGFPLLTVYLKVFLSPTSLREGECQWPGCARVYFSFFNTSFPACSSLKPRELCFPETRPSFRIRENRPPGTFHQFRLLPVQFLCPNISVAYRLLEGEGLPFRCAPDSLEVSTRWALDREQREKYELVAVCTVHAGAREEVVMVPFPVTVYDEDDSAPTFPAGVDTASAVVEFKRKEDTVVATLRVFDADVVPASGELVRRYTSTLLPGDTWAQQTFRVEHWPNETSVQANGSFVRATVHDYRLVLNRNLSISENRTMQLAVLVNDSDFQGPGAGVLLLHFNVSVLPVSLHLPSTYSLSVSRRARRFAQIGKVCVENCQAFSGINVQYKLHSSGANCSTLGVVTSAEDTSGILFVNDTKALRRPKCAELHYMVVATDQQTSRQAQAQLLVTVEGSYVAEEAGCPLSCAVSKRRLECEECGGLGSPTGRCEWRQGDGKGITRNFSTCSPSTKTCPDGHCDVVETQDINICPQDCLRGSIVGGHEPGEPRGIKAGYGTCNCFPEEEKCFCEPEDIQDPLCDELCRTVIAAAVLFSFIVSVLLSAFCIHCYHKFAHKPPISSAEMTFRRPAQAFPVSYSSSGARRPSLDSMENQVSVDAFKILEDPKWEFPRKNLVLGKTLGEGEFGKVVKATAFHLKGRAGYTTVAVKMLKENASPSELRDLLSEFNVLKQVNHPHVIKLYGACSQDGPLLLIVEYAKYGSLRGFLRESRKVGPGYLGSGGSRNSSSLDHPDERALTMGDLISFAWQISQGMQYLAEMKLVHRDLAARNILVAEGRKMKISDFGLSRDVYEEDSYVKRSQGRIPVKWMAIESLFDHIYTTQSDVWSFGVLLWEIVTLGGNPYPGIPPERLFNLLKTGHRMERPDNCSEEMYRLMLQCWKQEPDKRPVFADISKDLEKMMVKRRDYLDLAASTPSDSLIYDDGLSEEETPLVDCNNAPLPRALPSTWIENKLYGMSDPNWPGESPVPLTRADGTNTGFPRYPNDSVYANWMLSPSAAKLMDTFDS

[12] = biological target: Tyrosine-protein kinase HCK (Homo sapiens) (UniProt P08631); test: Inhibition of human HCK at 1 uM relative to control
[13] = biological target: Serine/threonine-protein kinase A-Raf (Homo sapiens) (UniProt P10398); test: Inhibition of human ARAF at 1 uM relative to control
Chain of Serine/threonine-protein kinase A-Raf (Homo sapiens) (P10398 whole entry): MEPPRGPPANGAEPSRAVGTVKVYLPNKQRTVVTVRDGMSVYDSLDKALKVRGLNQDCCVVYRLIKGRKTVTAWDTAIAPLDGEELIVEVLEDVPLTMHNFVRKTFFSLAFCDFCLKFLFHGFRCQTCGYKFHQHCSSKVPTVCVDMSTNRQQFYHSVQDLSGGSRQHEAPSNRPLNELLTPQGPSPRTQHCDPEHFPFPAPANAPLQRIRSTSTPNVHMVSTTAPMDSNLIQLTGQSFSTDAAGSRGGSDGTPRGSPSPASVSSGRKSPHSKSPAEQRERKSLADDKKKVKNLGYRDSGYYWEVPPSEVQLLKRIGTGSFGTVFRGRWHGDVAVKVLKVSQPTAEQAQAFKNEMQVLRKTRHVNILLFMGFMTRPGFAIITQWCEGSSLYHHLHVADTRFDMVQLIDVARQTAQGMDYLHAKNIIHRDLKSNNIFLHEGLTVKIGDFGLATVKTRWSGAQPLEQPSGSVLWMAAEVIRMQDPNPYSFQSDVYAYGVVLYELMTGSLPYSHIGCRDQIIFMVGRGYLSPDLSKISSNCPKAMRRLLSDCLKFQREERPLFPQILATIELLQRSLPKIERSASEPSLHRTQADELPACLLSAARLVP

[14] = biological target: Tyrosine-protein kinase Fyn (Homo sapiens) (UniProt P06241); test: Inhibition of human FYN at 1 uM relative to control
[15] = test system: OCI-AML-3; test: Induction of apoptosis in human OCI-AML3 cells harboring NRAS Q61L mutant assessed as increase in apoptotic cells at 1 uM after 24 hrs by annexin V/propidium iodide staining based FACS analysis relative to control; format: functional
How it was run: (§3)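 Apoptosis scored by flow cytometry after FITC-annexin V/propidium iodide dual staining following 24 h exposure, at 1 µM or a range of indicated concentrations; three independent experiments, mean with SD, one-way ANOVA.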

[16] = test system: BaF3; test: Induction of apoptosis in mouse BA/F3 cells expressing NRAS-G12D mutant assessed as increase in apoptotic cell after 24 hrs by annexin V/propidium iodide staining based FACS analysis; format: functional; how it was run: as §3
[17] = test system: OCI-AML-3; test: Induction of apoptosis in human OCI-AML3 cells harboring NRAS Q61L mutant assessed as increase in apoptotic cells after 24 hrs by annexin V/propidium iodide staining based FACS analysis; format: functional, cell-based; how it was run: as §3
[18] = test system: OCI-AML-3; test: Cell cycle arrest in human OCI-AML3 cells harboring NRAS Q61L mutant assessed as accumulation at G0/G1 phase at 1 uM after 24 hrs by propidium iodide staining based FACS analysis; format: functional
How it was run: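 OCI-AML3 cells treated 24 h at indicated concentrations, including 1 µM; cell-cycle phase distribution measured by flow cytometry after propidium iodide staining.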

[19] = test system: BaF3; test: Antileukemic activity against mouse BA/F3 cells harboring NRAS-G12D mutant allografted in immunodeficient mouse assessed as median survival time at 15 mg/kg/day, po qd administered on day 6 post implantation (reference value: 23 days); format: functional
[20] = test system: OCI-AML-3; test: Antileukemic activity against human OCI-AML3 cells harboring NRAS-Q61L mutant xenografted in immunodeficient mouse assessed as tumor volume at 25 mg/kg/day, po qd administered on day 21 post implantation measured on day 20 post dose (reference value: 100%); format: functional
[21] = test system: OCI-AML-3; test: Growth inhibition of ACK1/GCK knockdown human OCI-AML3 cells harboring NRAS-Q61L mutant at 0.5 uM after 72 hrs by celltiter-glo assay; format: functional, cell-based
[22] = biological target: RAF proto-oncogene serine/threonine-protein kinase (Homo sapiens) (UniProt P04049); conditions: 1 uM
[23] = biological target: Proto-oncogene tyrosine-protein kinase Src (Homo sapiens) (UniProt P12931); conditions: 1 uM
[24] = biological target: T1, Activated CDC42 kinase 1; conditions: 1 uM

For Cc1ccc(NC(=O)c2cccc(C(F)(F)F)c2)cc1N1Cc2cnc(N)nc2N(C)C1=O, the AUC(0-t) [1] was 36400 ng·h/mL, the half-life [2] was 12.4 h and the inhibition [3] was “Dose-dependent effect”. For the same compound, the inhibition [4] was “Dose-dependent effect”, the Activity [5] was “Active” and the Activity [6] was “Active”. The Activity [7] was “Active”, the inhibition [8] was 95.9% and the inhibition [9] was 98%. It also gave an inhibition [10] of 98.1%, an inhibition [11] of 98.7% and an inhibition [12] of 98.9%. For the same compound, the inhibition [13] was 99%, the inhibition [14] was 99.2% and the Activity [15] was 15 - 30%. The Activity [16] was “Dose-dependent effect”, the Activity [17] was “Dose-dependent effect” and the Activity [18] was “Active”. The MSD [19] was 29 days, the Activity [20] was 14.9% and the “growth inhibition (GI)” value [21] was “Active”. It also gave an inhibition [22] of 99.4%, an inhibition [23] of 100% and an inhibition [24] of 100%.

For CC(=O)N1CCN(c2ccc(Nc3ncc4c(n3)N(C)C(=O)N(c3cc(NC(=O)c5cccc(C(F)(F)F)c5)ccc3C)C4)cn2)CC1, the inhibition [3] was “Dose-dependent effect”, the inhibition [4] was “Dose-dependent effect” and the Activity [6] was “Active”. The Activity [7] was “Active”, the Activity [15] was 15 - 30% and the Activity [18] was “Active”.
